The list is not random: actives were taken first. Their share in the collection is about 2.9%.
CHO-K1 Ca ag: nonselective activator or artifact in parental CHO-K1 cells | 0.48% of 360,000 active | activation, % at 3 µM | Fluo-8 calcium fluorescence; scaled to maximal ATP response, vehicle zero; in the data active = activation above about 15%;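 also: untransfected CHO-K1 host cells lacking M1 receptor as counterscreen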
CHO-K1 Ca antag: nonselective inhibitor or artifact in parental CHO-K1 cells; ATP-induced calcium, Fluo-8 fluorescence; inhibition, % at 3 µM; 0.6% of 360,000 active; AID 602250;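 active = inhibition above a per-plate cutoff, the plate's mean sample inhibition plus 3 SD, cut at about 24% in these data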;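 also: 0% = DMSO plus EC80 ATP and 100% = DMSO alone without ATP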
OX1R antag-1: OX1R (human) antagonism; O43613; 1.8% of 330,000 active; inhibition, % at 6.6 µM; OX1R-expressing cells, FRET antagonist read-out; in the data active = inhibition mostly above about 38%, no sharp cut-off; inactive = mostly below about 40%;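 also: 0% = agonist challenge alone and 100% = reference antagonist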
Target sequence (O43613 whole entry, looked up): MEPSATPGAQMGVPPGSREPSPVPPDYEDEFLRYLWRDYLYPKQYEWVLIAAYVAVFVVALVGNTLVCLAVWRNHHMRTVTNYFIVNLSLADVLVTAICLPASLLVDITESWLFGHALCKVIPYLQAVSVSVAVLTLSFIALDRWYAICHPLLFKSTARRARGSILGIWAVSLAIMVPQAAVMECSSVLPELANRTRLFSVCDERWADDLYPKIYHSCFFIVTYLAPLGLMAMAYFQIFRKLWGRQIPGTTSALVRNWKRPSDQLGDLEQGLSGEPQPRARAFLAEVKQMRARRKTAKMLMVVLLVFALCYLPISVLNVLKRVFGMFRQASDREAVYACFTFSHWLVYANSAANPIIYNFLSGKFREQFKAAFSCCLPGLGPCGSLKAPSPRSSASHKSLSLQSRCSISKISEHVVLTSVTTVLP
CHO parental Ca: counter-screen: ATP calcium response change in parental CHO cells; parental CHO-K1, ATP-induced calcium, Fluo-8 fluorescence; inhibition, % at 5.6 µM; 0.63% of 330,000 active; AID 463079;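 active = inhibition above that plate's mean sample inhibition plus 3 SD, cut at about 26% in these data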;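 also: 0% = ATP-challenged DMSO wells and 100% = DMSO wells without ATP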
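Test system: untransfected parental CHO cell line; also added: ATP stimulus; dosing: 5.6 µM, single dose; signal: calcium-sensitive Fluo-8 fluorescence; measure: percent inhibition of ATP-evoked calcium rise, normalized to controls; benchmarks: low control ATP plus DMSO, high control DMSO only; replication: one well per compound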
OX1R antag-2: human HCRTR1 antagonism | O43613 | CHO/OX1R cells, Fluo-8 calcium fluorescence, orexin A | inhibition, % at 5 µM | 0.43% of 330,000 active | AID 434989;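 active = inhibition above its plate's threshold, mean inhibition of all tested compounds on the plate plus 3 SD, cut at about 37% in these data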;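 also: 0% = orexin A challenge wells and 100% = SB-334867-A antagonist wells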
M1 PAM parental: M1 PAM counterscreen hit in parental CHO-K1 cells; ATP EC20, Fluo-8 calcium fluorescence; 0% at ATP EC20, 100% at ATP max; activation, % at 3 µM; 0.02% of 360,000 active; AID 602247;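 active = activation above the run cutoff, the mean activation of all test compounds plus 3 SD, cut at about 40% in these data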;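 also: peak over basal fluorescence ratio in a 140 s read after ATP addition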
OX1R Fluo8 conf: OX1R (human) antagonism, confirmed; shares compounds with OX1R antag-2; CHO/OX1R cells, orexin A calcium Fluo-8 fluorescence; inhibition, % at 5 µM; 38% of 1,100 active; AID 492963; in the data active = inhibition above about 29%;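 also: 0% = agonist challenge alone and 100% = reference antagonist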
CHO Ca counter: counter-screen: parental CHO calcium response change, triplicate; inhibition, % at 5.6 µM; parental CHO-K1, ATP-induced calcium, Fluo-8 fluorescence; AID 492965; shares compounds with OX1R antag-2; 9.3% of 1,100 active;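 active = inhibition above a per-plate limit, the mean inhibition of that plate's test compounds plus 3 SD, cut at about 25% in these data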;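 also: 0% = ATP challenge with DMSO and 100% = DMSO without ATP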
* = called active by the depositor; nt = no result given.

SMILES	CHO-K1 Ca ag	CHO-K1 Ca antag	OX1R antag-1	CHO parental Ca	OX1R antag-2	M1 PAM parental	OX1R Fluo8 conf	CHO Ca counter
CCOC(=O)c1ccc(NC(=O)Oc2cc(C)c(Cl)cc2C(C)C)cc1	6.1	18.1	11.6	5.7	-13.4	-8.2	nt	nt
Cc1ccc2nc(N/N=C\c3ccc([N+](=O)[O-])o3)nc(-c3ccccc3)c2c1	2.6	-2.3	-0.1	-14.4	-11.7	2.4	nt	nt
CC(=O)N[C@@H](Cc1c[nH]c2ccccc12)C(=O)NC1CCCc2ccccc21 (stereo partly drawn)	0.2	4.0	6.9	-3.6	-14.7	-5.2	nt	nt
COc1cccc(Nc2nc(C(N)CCc3ccccc3)cs2)n1 (stereo not drawn)	7.4	0.7	nt	nt	nt	12.1	nt	nt
Cc1cc(C(C)(C)C)oc1C(=O)N(CC(=O)NC1CCCC1)c1cccc(C(F)(F)F)c1	0.8	-2.7	30.1	-8.5	55.9*	12.6	14.0	-3.1
COc1ccc(Oc2nc3c(c(=O)n(C)c(=O)n3C)n2Cc2cccc(OC)c2)cc1	0.1	2.4	26.3	-6.6	-17.6	-4.8	nt	nt
CCn1nc(C(=O)Nc2cccc3ccccc23)c(Cl)c1Cl	0.0	-27.4	19.5	-25.0	34.9	30.3	-12.0	-21.4
COc1cc(CNC(C)c2ccccc2)cc(Br)c1OCc1ccc(F)cc1 (stereo not drawn)	1.5	-9.8	11.6	11.6	29.1	22.1	nt	nt
CCc1nccn1CCC(=O)N1CCCC(Nc2ccc(F)cc2)C1 (stereo not drawn)	0.0	5.9	7.0	-7.7	-7.2	-12.3	nt	nt
COc1cc(S(=O)(=O)N(CCc2ccccc2)Cc2cccs2)ccc1-n1cnnn1	-0.1	14.4	12.2	13.6	52.1*	-6.3	2.7	10.0
CCN(CC)S(=O)(=O)c1ccc2oc(C(=O)NCc3ccc(F)cc3)c(C)c2c1	3.1	-11.3	13.2	19.7	24.6	10.8	0.5	-4.7
COc1cc(/C=C2\C(=O)N(c3ccccc3)N=C2C)ccc1Oc1ccc([N+](=O)[O-])cc1[N+](=O)[O-]	-0.7	15.3	23.2	7.8	9.2	-3.5	nt	nt
FC(F)(F)COc1ccc(-n2ccnc2)nn1	1.7	0.2	12.0	-0.3	20.5	-3.8	3.2	7.5
NNC(=O)Cn1nc(Cc2ccccc2)n(N)c1=O	0.3	-23.5	-3.7	-11.6	-1.6	21.7	nt	nt
CCOc1cccc(-c2c(C(=O)N/N=C/c3c(F)cccc3Cl)nnn2-c2nonc2N)c1	3.0	-9.4	16.8	-1.7	33.7	10.9	35.0*	-0.6
CCOC(=O)NC(c1ccc(C(C)C)cc1)C(Cl)(Cl)Cl (stereo not drawn)	-0.1	-8.8	53.8	-4.1	41.8*	14.7	10.2	-2.3
COC(=O)CSc1nnc(-c2ccc(S(=O)(=O)NCc3ccccc3Cl)cc2)o1	3.7	11.0	13.7	12.0	26.1	6.2	32.9*	9.6
COc1cc(C(=O)NCCNc2nc3c(C)c(C)ccc3cc2C#N)cc(OC)c1OC	0.0	-6.9	0.5	-19.7	-23.6	11.7	nt	nt
COc1cccc(NC(=O)CN(C)C(=O)c2cc(S(=O)(=O)NCc3ccccc3)ccc2C)c1	2.6	-14.6	16.8	-18.2	-9.7	21.9	nt	nt
C=CCN1C(=O)C2(OCCCO2)c2cc(C)ccc21	0.8	-9.1	7.1	2.2	1.1	19.6	nt	nt
CCCC(=O)Nc1ccc(Sc2ccc([N+](=O)[O-])cc2)cc1	3.4	17.6	49.3	24.6	38.4	0.4	9.3	9.7
CC(C)C(NC(=O)Cc1ccccc1)C(=O)N1CCN(c2cccc(Cl)c2)CC1 (stereo not drawn)	13.6	-5.6	22.1	5.0	40.9*	-10.6	20.9	19.4
O=C(O)c1ccc(N2C(=O)CC(SC(=NCc3ccc4c(c3)OCO4)Nc3ccccc3)C2=O)cc1 (stereo not drawn)	-0.1	-4.8	6.9	-2.2	-0.2	10.7	nt	nt
COc1ccc(NC(=O)c2cc(-c3ccccc3Cl)on2)cc1OC	0.7	11.2	40.9	-25.1	36.8	-21.6	30.0*	-2.6
COc1ccc(CCNC(=O)C2CCC(=O)N(CCc3ccc(OC)cc3)C2)cc1 (stereo not drawn)	0.8	5.0	-2.8	-12.7	-16.8	-11.0	nt	nt
SMILES	CHO-K1 Ca ag	CHO-K1 Ca antag	OX1R antag-1	CHO parental Ca	OX1R antag-2	M1 PAM parental	OX1R Fluo8 conf	CHO Ca counter
Cc1ccc2c(c1)nnn2C1CCN(S(=O)(=O)c2cccc(S(=O)(=O)N(C)C)c2)CC1	11.6	5.4	35.1	21.6	34.8	3.1	38.4*	25.4*
S=C(NCCc1ccccc1)Nc1ccccc1Cl	-0.3	-3.5	19.5	18.7	3.3	8.3	nt	nt
Cc1ccc(S(=O)(=O)N2C[C@@H]3[C@H]4CC[C@H](C4)[C@@H]3[C@@H](C)[C@H]2c2ccco2)cc1	0.0	-21.8	28.2	-6.8	82.0*	10.8	2.8	23.2
C[C@@H](CSc1ccc(Br)cc1)CN1CC[C@H](NC(=O)OCc2ccccc2)CCC1=O	6.0	-12.4	-0.2	18.3	52.9*	18.6	-4.2	0.0
O=S(=O)(Nc1ccc(S(=O)(=O)Nc2ccccc2)cc1)c1ccccc1	1.8	-14.2	4.7	10.8	36.4	32.5	7.9	-0.6
CN(CC(=O)Nc1ccc(Cl)c(C(F)(F)F)c1)CC(=O)NC1CCCCC1	11.6	1.7	10.7	-4.7	37.5	0.1	-22.4	0.4
CCc1cc2c(COC(=O)c3cc(S(=O)(=O)N4CCOCC4)ccc3F)cc(=O)oc2cc1O	4.6	-2.0	23.4	-7.8	33.2	-1.3	8.4	-10.0
CN1c2cccc3cccc(c23)N(C)C1c1cccs1	-0.1	-1.4	17.0	-19.0	-18.0	8.4	nt	nt
CC(NC(=O)c1cc2ccccc2oc1=O)c1ccc(O)cc1 (stereo not drawn)	8.7	-5.7	10.6	-5.5	-8.5	2.1	nt	nt
O=C(CN1c2ccccc2S(=O)(=O)c2ccccc21)NCc1ccc(F)cc1	4.0	0.3	18.6	-6.4	24.2	-14.4	3.2	-7.7
Fc1ccc(C2=CC(c3ccc(Br)o3)n3ncnc3N2)cc1 (stereo not drawn)	8.1	2.1	20.2	35.9	47.4	14.4	5.0	8.6
Cc1ccc[n+](-c2nc([O-])sc2/C=N/Nc2ccc([N+](=O)[O-])cc2)c1	0.4	-1.6	22.9	-14.7	-12.7	-17.7	nt	nt
O=C(COC(=O)c1c[nH]c2ccccc12)Nc1cccc(F)c1	2.2	5.2	7.5	2.1	15.4	-12.9	nt	nt
C=CCN(CC=C)CCCOc1ccccc1C(=O)OC	0.5	-10.9	10.0	-9.4	-18.7	27.3	nt	nt
CSc1cccc(NC(=O)CN(c2cc(C)ccc2C)S(C)(=O)=O)c1	3.2	-6.2	18.8	1.4	25.6	19.8	1.9	-15.1
Cc1ccc(S(=O)(=O)NCCC(=O)Nc2ncccc2O)cc1C	5.0	-3.3	23.9	2.1	-10.2	21.6	nt	nt

Screens deposited in PubChem BioAssay by The Scripps Research Institute Molecular Screening Center.
